Reference: paper PMC3529859 (Leukemia, 2012)

Assays:
Assay type in all cases: cell-based, human
[1] = test system: FcεRI-mediated degranulation of primary HuMCs; assay: FcεRI-mediated degranulation of HuMCs; conditions: Ag 1 ng/ml; inhibition observed only at 1000 nM
[2] = test system: SCF-enhanced degranulation of primary HuMCs; assay: SCF-enhanced degranulation of HuMCs; conditions: Ag 0.1 ng/ml + SCF 10 ng/ml; up to 1000 nM
[3] = test system: KIT D816V+ primary bone marrow mast cells; conditions: 1 µM (1000 nM); 7 d; SCF 100 ng/ml; KIT D816V-positive patients n=5
Summary of the method: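 Bone marrow mononuclear cells from patients with systemic mastocytosis (WHO criteria, IRB-approved protocol, informed consent), with KIT D816V status determined by PCR/RFLP. Cells were incubated with test compound at 0, 100 or 1000 nM in 0.1% DMSO for 7 d with SCF (100 ng/ml), then mast cell viability was assessed.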

| SMILES | effect on FcεRI mediated mast cell degranulation [1] | effect on SCF-enhanced degranulation [2] | reduction in the viability of mast cells [3] [%] |
| --- | --- | --- | --- |
| Cc1ccc(NC(=O)c2ccc(CN3CCN(C)CC3)cc2)cc1Nc1nccc(-c2cccnc2)n1 [imatinib] | minimal effects | inhibited SCF-enhanced degranulation at the highest concentration |  |
| CO[C@@H]1[C@H](N(C)C(=O)c2ccccc2)C[C@H]2O[C@]1(C)n1c3ccccc3c3c4c(c5c6ccccc6n2c5c31)C(=O)NC4 [PKC 412] |  |  | 88 |
